The source made the active and inactive calls.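 How the source made its calls, unless noted: active means fluorescence slope after compound addition differing from the mean of all tested samples at 99.7% confidence, mostly higher but some lower; inactive means the rest.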
Columns and labels:
[1] = inhibitors of TNFa-induced NFkB p65 translocation, primary screen, imaging, HUVEC, MLSMR starter and 10KST1 sets (AID 438;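 active means inhibition above 20% together with a positive visual image hit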;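 further: compound added about 3h40 before a 20 min TNFalpha stimulation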;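 on inhibition: signal is the nuclear over cytoplasmic p65 intensity ratio per well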); settings: HUVEC TNFa-induced p65 nuclear translocation; cell count: measured here: nuclei count (cytotoxicity indicator), at 2.08 µM; inhibition: at 2 µM, stronger effect = higher value, 0% TNFa-plus-vehicle, 100% no-TNFa wells
[2] = endothelial E-selectin expression blockers – imaging, HUVEC, immunofluorescence, MLSMR starter and 10KST1 sets, primary screen (AID 487;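 active means visually confirmed hit in the image check and inhibition above 20%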;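 on inhibition: signal is fraction of cell area covered by stained E-selectin grains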;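 on nuclei count: 100% = median nuclei count of all wells on the same plate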); settings: HUVEC TNFalpha-induced E-selectin immunofluorescence imaging, at 2 µM; inhibition: stronger effect = higher value; nuclei count: measured here: cell number, toxicity
[3] = Primary imaging screen for DUSP6 inhibitors that restore phospho-Erk in transfected HeLa cells, chemical complementation (AID 609;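 active means compounds giving at least 50% inhibition in the cell-based MKP-3 phosphatase rescue imaging test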;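 on inhibition: phospho-Erk level distribution per well compared with pooled transfected vehicle control wells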); settings: HeLa MKP-3 transfected, phospho-Erk imaging KS statistic, at 10 µM, cells stimulated with TPA for 15 min
[4] = target: Dual specificity protein phosphatase 6 (Homo sapiens) (UniProt Q16828); experiment: as above; settings: HeLa MKP-3 transfected, phospho-Erk imaging KS statistic; at 10 µM; stronger effect = higher value; cells stimulated with TPA for 15 min
Dual specificity protein phosphatase 6 (Homo sapiens), sequence (Q16828 whole entry, looked up): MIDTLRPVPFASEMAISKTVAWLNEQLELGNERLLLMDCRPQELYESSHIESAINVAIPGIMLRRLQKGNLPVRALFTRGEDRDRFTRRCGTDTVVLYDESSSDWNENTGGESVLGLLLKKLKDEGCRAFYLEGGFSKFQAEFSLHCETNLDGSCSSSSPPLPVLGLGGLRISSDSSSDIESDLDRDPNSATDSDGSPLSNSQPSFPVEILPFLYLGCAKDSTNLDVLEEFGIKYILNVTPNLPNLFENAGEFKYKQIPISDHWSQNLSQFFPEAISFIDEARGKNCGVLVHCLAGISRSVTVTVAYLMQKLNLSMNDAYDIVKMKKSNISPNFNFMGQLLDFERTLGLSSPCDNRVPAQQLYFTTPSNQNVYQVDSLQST

[5] = target: Voltage-gated potassium channel subunit beta-2 (Rattus norvegicus) (UniProt P62483); experiment: inhibitors of rat Kvbeta2 reductase activity – biochemical, NADPH fluorescence, primary screen (AID 622;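 active means fluorescence slope higher than the sample average by over 3 SD, cut at about -0.22 in these data, passing the limit was not always enough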;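 further: slope of raw intensity against log time taken from 70 to 1610 s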); settings: recombinant KvBeta, 4-cyanobenzaldehyde reduction, at 10 µM, stronger effect = higher value
Voltage-gated potassium channel subunit beta-2 (Rattus norvegicus), sequence (P62483 whole entry, looked up): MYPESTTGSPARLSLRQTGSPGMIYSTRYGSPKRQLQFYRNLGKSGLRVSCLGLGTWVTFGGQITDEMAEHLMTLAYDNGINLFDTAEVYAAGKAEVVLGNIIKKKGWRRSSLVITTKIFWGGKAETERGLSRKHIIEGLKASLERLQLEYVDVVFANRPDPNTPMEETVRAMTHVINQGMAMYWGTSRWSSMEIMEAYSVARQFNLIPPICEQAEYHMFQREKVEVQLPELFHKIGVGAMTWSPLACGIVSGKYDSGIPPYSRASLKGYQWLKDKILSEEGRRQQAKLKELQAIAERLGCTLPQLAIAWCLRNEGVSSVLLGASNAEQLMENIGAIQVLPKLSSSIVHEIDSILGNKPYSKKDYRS

[6] = target: Voltage-gated potassium channel subunit beta-2 (Rattus norvegicus) (UniProt P62483); experiment: enhancers of rat Kvbeta2 NADPH turnover – biochemical, NADPH fluorescence, primary screen (AID 623;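 active means NADPH fluorescence slope more negative than the mean of all samples by about 3 SD, 99.7% confidence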;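 further: fluorescence intensity change per second fitted from 20 to 320 s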); settings: Recombinant KvBeta, NADPH fluorescence decrease slope, 10 min; at 10 µM; stronger effect = lower value
[7] = target: Muscarinic acetylcholine receptor M4 (Homo sapiens) (UniProt P08173); experiment: M4-linked GIRK flux change, two-sided – cell-based, HEK293 M4/GIRK, thallium flux, BTC-AM, M4 allosteric agonist project, primary screen (AID 625); settings: at 10 µM, actives lie on both sides;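 further: thallium influx through GIRK channels coupled to M4 in HEK293 cells with BTC-AM dye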
Muscarinic acetylcholine receptor M4 (Homo sapiens), sequence (P08173 whole entry, looked up): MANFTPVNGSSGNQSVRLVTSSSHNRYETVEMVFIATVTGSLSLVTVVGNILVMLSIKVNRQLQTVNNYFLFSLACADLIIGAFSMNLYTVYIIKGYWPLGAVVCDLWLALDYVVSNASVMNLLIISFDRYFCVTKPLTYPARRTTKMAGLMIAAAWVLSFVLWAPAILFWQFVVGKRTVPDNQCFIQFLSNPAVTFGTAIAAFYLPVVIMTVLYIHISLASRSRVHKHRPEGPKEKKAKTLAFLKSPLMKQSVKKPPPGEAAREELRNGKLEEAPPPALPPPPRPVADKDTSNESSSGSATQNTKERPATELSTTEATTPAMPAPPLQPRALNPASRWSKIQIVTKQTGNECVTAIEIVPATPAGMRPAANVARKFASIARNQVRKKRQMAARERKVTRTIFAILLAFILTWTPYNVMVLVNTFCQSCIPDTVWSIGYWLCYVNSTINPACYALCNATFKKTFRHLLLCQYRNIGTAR
In short: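 assay system = HEK293 cells with M4 receptor and GIRK channels | medium = pH 7.3 thallium assay buffer | doses = 10 µM final, single point | timing = cells overnight at 37 °C, BTC-AM loading 1 h, reads 2 min total | signal = BTC-AM fluorescence, 1 Hz kinetic reads | read-out = post-addition slope, 15–24 s, of baseline-normalized fluorescence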

[8] = inhibitors of larval lipid processing in zebrafish, primary screen, whole organism, PED6 fluorescence, gall bladder and intestine (AID 686;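 active means a full or partial loss of lipid-probe fluorescence in the fish gall bladder, intestine or both, judged by eye; inactive means no fluorescence loss, or compound toxic to the fish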;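 further: larvae 5 to 7 days old with five fish per well; signal comes from phospholipase A2 cleavage of quenched PED6 carried via bile; overnight exposure to compound and PED6 before scoring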); settings: Zebrafish larvae PED6 lipid processing, fluorescence scoring; screened at 20 µM (by protocol)
In short: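 Also added: quenched phospholipase substrate PED6, 100 nM final, ingested by larvae; System: zebrafish larvae, 5-7 d; Quantity: 5 larvae per well; Compound: 20 µM single dose; Schedule: overnight compound and PED6 incubation; Read-out: visual per-well fluorescence inhibition score; Measured by: By-eye fluorescence microscopy; Medium: E3.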

[9] = loss of swimming-algae plug formation – whole organism, Chlamydomonas reinhardtii, WT vs cilia-less mutant, absorbance, 96-well, primary screen (AID 463189;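 active means inhibition at or above 50% relative to wild type and mutant plate controls; inactive means inhibition below 50%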;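 further: 0% = wild type cc124 cells in DMSO and 100% = ciliumless bld1 mutant cells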); settings: Chlamydomonas reinhardtii gravitaxis, OD600 absorbance, 2 days; at 10 µM; stronger effect = higher value
[10] = measured here: cell density z-score
[11] = measured here: nuclear c-Myc green intensity z-score
[12] = measured here: nuclear pErk red intensity z-score, stronger effect = higher value

In the case of `COc1ccc(C(O)C(CN2CCOCC2)c2ccccc2)cc1` (configuration not stated), the cell count [1] is reported as 393, the inhibition [1] is reported as -2.8% (inactive) and the inhibition [2] is reported as -22.6% (inactive). It also gave a nuclei count [2] of 144%, a z-score [3, 10] of -0.497 and a z-score [3, 11] of -1.2. For the same molecule, the z-score [3, 12] was 2.05, the inhibition [4] was -2.59% (inactive) and the fluorescence slope [5] was -0.44 (inactive). For the same molecule, the NADPH fluorescence slope [6] was -0.00013 (inactive), the fluorescence slope [7] was 0.00559 (inactive) and the outcome [8] was “inactive”. The inhibition [9] was -3.86% (inactive).
For `Cc1nn(CC(=O)NCCN2CCOCC2)c(=O)c2ccccc12`, the cell count [1] was 472, the inhibition [1] was 4.4% (inactive) and the inhibition [2] was -0.8% (inactive). The nuclei count [2] was 116%, the z-score [3, 10] was -1.02 and the z-score [3, 11] was -0.0587. The z-score [3, 12] was 0.79, the inhibition [4] was 5.95% (inactive) and the fluorescence slope [5] was -0.469 (inactive). For the same molecule, the NADPH fluorescence slope [6] was -3.4e-05 (inactive), the fluorescence slope [7] was 0.00615 (inactive) and the outcome [8] was “inactive”. The inhibition [9] was 27.9% (inactive).
With `CC(O)CNc1nc2c(c(=O)n(C)c(=O)n2C)n1Cc1cccc(C(F)(F)F)c1` (configuration not stated) the cell count [1] was 679, the inhibition [1] was -9.1% (inactive) and the inhibition [2] was -182% (inactive). For the same molecule, the nuclei count [2] was 176%, the z-score [3, 10] was 0.999 and the z-score [3, 11] was -1.51. The z-score [3, 12] was -1.36, the inhibition [4] was 11.9% (inactive) and the fluorescence slope [5] was -0.511 (inactive). For the same molecule, the NADPH fluorescence slope [6] was -5e-05 (inactive), the fluorescence slope [7] was 0.00932 (inactive) and the outcome [8] was “inactive”. For the same molecule, the inhibition [9] was 4.09% (inactive).
With `Cn1c(NCc2ccccc2)nc2c1c(=O)n(Cc1ccccc1)c(=O)n2C` the cell count [1] was 694, the inhibition [1] was -5.5% (inactive) and the inhibition [2] was -54.8% (inactive). The nuclei count [2] was 172%, the z-score [3, 10] was 0.899 and the z-score [3, 11] was -0.674. For the same molecule, the z-score [3, 12] was 1.21, the inhibition [4] was 5.95% (inactive) and the fluorescence slope [5] was -0.461 (inactive). For the same molecule, the NADPH fluorescence slope [6] was -8.2e-05 (inactive), the fluorescence slope [7] was 0.00535 (inactive) and the outcome [8] was “inactive”. The inhibition [9] was 6.49% (inactive).
For `CN(C)CCCN(CCCNC(=O)/C=N/O)Cc1ccccc1`, the cell count [1] was 652, the inhibition [1] was -10.5% (inactive) and the inhibition [2] was -38% (inactive). For the same molecule, the nuclei count [2] was 181%, the z-score [3, 10] was -1.02 and the z-score [3, 11] was -0.157. The z-score [3, 12] was 0.798, the inhibition [4] was -2.09% (inactive) and the fluorescence slope [5] was -0.495 (inactive). The NADPH fluorescence slope [6] was -5.8e-05 (inactive), the fluorescence slope [7] was 0.00839 (inactive) and the outcome [8] was “inactive”. The inhibition [9] was 8.7% (inactive).
With `O=C(CN1C2=NCCN2c2ccccc21)N1CCOCC1` the cell count [1] was 629, the inhibition [1] was 11% (inactive) and the inhibition [2] was -7.9% (inactive). It also gave a nuclei count [2] of 115%, a z-score [3, 10] of 0.036 and a z-score [3, 11] of -0.429. For the same molecule, the z-score [3, 12] was -0.703, the inhibition [4] was -7.67% (inactive) and the fluorescence slope [5] was -0.447 (inactive). For the same molecule, the NADPH fluorescence slope [6] was -4.9e-05 (inactive), the fluorescence slope [7] was 0.00508 (inactive) and the outcome [8] was “inactive”. For the same molecule, the inhibition [9] was -8.14% (inactive).
In the case of `COC(=O)C(NC(=O)c1ccccc1)(Nc1nc(C)cs1)C(F)(F)F` (configuration not stated), the cell count [1] is reported as 687, the inhibition [1] is reported as -8.5% (inactive) and the inhibition [2] is reported as -24.1% (inactive). The nuclei count [2] was 152%, the z-score [3, 10] was -0.446 and the z-score [3, 11] was -1.08. The z-score [3, 12] was 0.594, the inhibition [4] was 10.9% (inactive) and the fluorescence slope [5] was -0.481 (inactive). The NADPH fluorescence slope [6] was -3.9e-05 (inactive), the fluorescence slope [7] was 0.00439 (inactive) and the outcome [8] was “inactive”. For the same molecule, the inhibition [9] was 11.6% (inactive).
With `CC(=O)Oc1ccc2c(C)cc(=O)[nH]c2c1` the cell count [1] was 666, the inhibition [1] was -2% (inactive) and the inhibition [2] was -13% (inactive). It also gave a nuclei count [2] of 99.4%, a z-score [3, 10] of -0.72 and a z-score [3, 11] of 0.616. The z-score [3, 12] was 0.878, the inhibition [4] was 5.95% (inactive) and the fluorescence slope [5] was -0.502 (inactive). The NADPH fluorescence slope [6] was -0.000195 (active), the fluorescence slope [7] was 0.00681 (inactive) and the outcome [8] was “inactive”. For the same molecule, the inhibition [9] was 22.8% (inactive).
For `COc1ccc(CC(=O)n2c(CC#N)nc3ccccc32)cc1OC`, the cell count [1] was 598, the inhibition [1] was -10.9% (inactive) and the inhibition [2] was -32.4% (inactive). The nuclei count [2] was 112%, the z-score [3, 10] was -0.393 and the z-score [3, 11] was -2.03. For the same molecule, the z-score [3, 12] was 0.813, the inhibition [4] was -0.233% (inactive) and the fluorescence slope [5] was -0.465 (inactive). The NADPH fluorescence slope [6] was -3.6e-05 (inactive), the fluorescence slope [7] was 0.00563 (inactive) and the outcome [8] was “inactive”. The inhibition [9] was 9.22% (inactive).
With `CCCc1nnc(NC(=O)Nc2ccccc2OC)s1` the cell count [1] was 618, the inhibition [1] was -9.4% (inactive) and the inhibition [2] was 14.1% (inactive). The nuclei count [2] was 100%, the z-score [3, 10] was 1.95 and the z-score [3, 11] was 0.159. For the same molecule, the z-score [3, 12] was -0.528, the inhibition [4] was 42.6% (inactive) and the fluorescence slope [5] was -0.515 (inactive). The NADPH fluorescence slope [6] was -4.1e-05 (inactive), the fluorescence slope [7] was 0.0109 (inactive) and the outcome [8] was “inactive”. The inhibition [9] was -5.69% (inactive).
For `CCCNc1ncnc2c1cnn2-c1ccc(OC)cc1`, the cell count [1] was 631, the inhibition [1] was -12.5% (inactive) and the inhibition [2] was -39.6% (inactive). The nuclei count [2] was 185%, the z-score [3, 10] was -1.64 and the z-score [3, 11] was -0.363. The z-score [3, 12] was 0.771, the inhibition [4] was 1.42% (inactive) and the fluorescence slope [5] was -0.37 (inactive). The NADPH fluorescence slope [6] was -4.9e-05 (inactive), the fluorescence slope [7] was 0.00652 (inactive) and the outcome [8] was “inactive”. The inhibition [9] was -16% (inactive).
For `COc1ccc(-n2ncc3c(Nc4cccc(C)c4)ncnc32)cc1`, the cell count [1] was 629, the inhibition [1] was -11.3% (inactive) and the inhibition [2] was -122% (inactive). For the same molecule, the nuclei count [2] was 182%, the z-score [3, 10] was 1.43 and the z-score [3, 11] was 1.07. The z-score [3, 12] was -1.65, the inhibition [4] was 11.4% (inactive) and the fluorescence slope [5] was -0.319 (inactive). The NADPH fluorescence slope [6] was -1.2e-05 (inactive), the fluorescence slope [7] was 0.00486 (inactive) and the outcome [8] was “inactive”. For the same molecule, the inhibition [9] was 3.81% (inactive).
With `Cn1c(=O)c2c3c(sc2n2c(SCC(=O)c4ccccc4)nnc12)COC(C)(C)C3` the cell count [1] was 532, the inhibition [1] was -12.7% (inactive) and the inhibition [2] was 44.5% (inactive). For the same molecule, the nuclei count [2] was 48.5%, the z-score [3, 10] was 0.653 and the z-score [3, 11] was -0.107. For the same molecule, the z-score [3, 12] was -0.293, the inhibition [4] was 9.07% (inactive) and the fluorescence slope [5] was -0.511 (inactive). The NADPH fluorescence slope [6] was 1.2e-05 (inactive), the fluorescence slope [7] was 0.00374 (inactive) and the outcome [8] was “inactive”. The inhibition [9] was 35.1% (inactive).
With `O=c1c(-c2ccc(Cl)cc2)[n+]([O-])c2ccccc2n1O` the cell count [1] was 517, the inhibition [1] was -16.1% (inactive) and the inhibition [2] was -12.5% (inactive). The nuclei count [2] was 170%, the z-score [3, 10] was 0.0473 and the z-score [3, 11] was 0.796. For the same molecule, the z-score [3, 12] was 0.573, the inhibition [4] was 15.9% (inactive) and the fluorescence slope [5] was -0.31 (inactive). The NADPH fluorescence slope [6] was -3.9e-05 (inactive), the fluorescence slope [7] was 0.0132 (active) and the outcome [8] was “inactive”. For the same molecule, the inhibition [9] was 33.5% (inactive).
